From PubChem BioAssay
NR2E3 ag-1 – activates human photoreceptor nuclear receptor NR2E3; Q9Y5X4; GST-NR2E3/biotin-RetCOR TR-FRET, 1536-well; inhibition of corepressor binding, % at 4.78 µM; 0.12% of 320,000 active; AID 2300;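 active means percent inhibition above the cutoff of mean plus 3 SD of all tested compounds, set per screening campaign, cut at about 20% in these data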;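 further: 0% = DMSO wells and 100% = biotin wells as full block of FRET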
Target sequence (Q9Y5X4 whole entry, looked up): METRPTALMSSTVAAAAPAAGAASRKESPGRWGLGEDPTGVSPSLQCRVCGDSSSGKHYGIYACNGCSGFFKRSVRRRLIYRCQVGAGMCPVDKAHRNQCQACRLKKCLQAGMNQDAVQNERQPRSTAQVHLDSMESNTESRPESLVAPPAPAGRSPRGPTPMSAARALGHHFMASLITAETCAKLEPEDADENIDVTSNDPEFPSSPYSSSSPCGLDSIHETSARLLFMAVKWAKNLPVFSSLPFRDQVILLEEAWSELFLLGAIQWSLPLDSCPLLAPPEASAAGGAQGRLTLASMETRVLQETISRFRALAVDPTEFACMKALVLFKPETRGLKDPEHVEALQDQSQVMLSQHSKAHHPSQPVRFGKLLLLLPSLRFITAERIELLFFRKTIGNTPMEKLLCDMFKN
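System: GST-NR2E3 and biotin-RetCOR proteins; probe or stimulus: 7 nM biotin-RetCOR; doses: compound at 4.8 µM, single dose; schedule: Compound–protein incubation for 5 h at 4 °C; detection: time-resolved FRET; read-out: percent inhibition; controls: biotin wells as high control, 0.6% DMSO wells as low control; format: 1536-well plates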
COUP-TFII inh – inhibitors of human COUP-TFII (NR2F2) | P24468 | 0.7% of 370,000 active | AID 686940 | inhibition, % at 8.6 µM | HEK293T NGFI-A luciferase reporter, luminescence;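 active means inhibition above a per-plate cutoff, mean inhibition of test wells between control levels plus 3 SD, cut at about 38% in these data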;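 further: cells cotransfected with COUP-TFII expression vector driving the NGFI-A reporter; 0% = median of COUP-TF2 test wells and 100% = reporter-only cells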
NR2E3 ag-2 – activates human NR2E3 receptor; Q9Y5X4; CHO-S Gal4-NCOR/VP16-NR2E3 two-hybrid, luciferase; inhibition of corepressor binding, % at 3.98 µM; 0.35% of 360,000 active; AID 602229;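 active means inhibition above the mean of all tested compounds plus 3 SD, cut at about 70% in these data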;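 further: 0% = DMSO with NR2E3 transfected cells and 100% = cells lacking NR2E3 construct; higher means lower luciferase signal from less NR2E3 corepressor binding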
SMARCA2 act – increases SMARCA2 function in MMTV reporter cells | AID 652017 | MG213 cells, MMTV-luciferase reporter, dexamethasone, overnight | 1% of 370,000 active | activation, % at 9.1 µM; in the data active means activation above about 7.8%;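 further: 0% = vehicle wells and 100% = reference activator wells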
GalR3 antagonist – blocks the human galanin receptor 3 | O60755 | HEK293 GalR3-CNG cAMP membrane potential fluorescence; galR3 body fused to GalR1 C-terminus | inhibition, % at 3 µM | 0.44% of 360,000 active | AID 651719;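 active means inhibition above the screen-wide average plus 3 SD, cut at about 13% in these data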;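 further: forskolin and galanin both at EC90 stimulate the cells; cAMP rise reported by CNG channel membrane potential dye signal; 0% = forskolin plus galanin with DMSO and 100% = forskolin alone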
Target sequence (O60755 1-299 limits assumed): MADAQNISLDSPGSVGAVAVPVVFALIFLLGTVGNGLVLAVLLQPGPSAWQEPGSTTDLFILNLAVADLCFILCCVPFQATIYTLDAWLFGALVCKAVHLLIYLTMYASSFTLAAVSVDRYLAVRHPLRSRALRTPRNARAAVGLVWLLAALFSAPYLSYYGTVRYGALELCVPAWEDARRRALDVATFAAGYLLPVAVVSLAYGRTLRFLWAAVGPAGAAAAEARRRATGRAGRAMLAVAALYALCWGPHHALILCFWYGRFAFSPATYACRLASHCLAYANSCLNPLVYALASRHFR
SMARCA2 conf – confirmation of SMARCA2 (BRM) function activators; shares compounds with SMARCA2 act; MG213 cells, MMTV-luciferase with dexamethasone, luminescence, overnight; MG213 cells expressing E1A, Rb sequestered; DMSO wells 0%, reference activator 100%; activation, % at 9.1 µM; 30% of 3,500 active; AID 652260;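 active means activation above its plate's cutoff, the mean activation of tested wells plus 3 SD, cut at about 7.9% in these data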
VP16 Luc act – GAL4-VP16 reporter activation counter-screen | shares compounds with SMARCA2 act | AID 686939 | HEK293 GAL4-VP16 pG5luc reporter, luciferase luminescence; scaled: DMSO wells 0%, SAHA wells 100% | activation, % at 9.1 µM | 41% of 3,500 active;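 active means activation above the solvent-only control well mean plus 3 SD, averaged across control plates, cut at about 5.2% in these data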
Numbers without * were called inactive; . = no result given. Rows were chosen to be rich in hits. Some 2.2% of all compounds tested hit in one or more screens of this group.

SMILES	NR2E3 ag-1	COUP-TFII inh	NR2E3 ag-2	SMARCA2 act	GalR3 antagonist	SMARCA2 conf	VP16 Luc act
O=C(CNC(=O)c1ccccc1F)NCCc1ccc(Cl)cc1Cl	-1.4	5.0	-34.3	9.5*	-6.7	-1.7	2.4
Cn1cnc2cc(NC(=O)c3ccco3)ccc21	1.2	-23.9	-75.1	3.2	-8.9	.	.
O=C(CSc1cccc[n+]1[O-])Nc1ccccc1Oc1ccccc1	5.9	10.7	38.8	8.4*	-3.7	10.2*	1.8
CCOC(=O)Nc1ccc(NC(=O)c2ccccc2F)cc1	-0.1	-26.0	-29.4	9.0*	-3.0	9.5*	8.5*
CCC(Sc1nc2ccccc2[nH]1)C(=O)Nc1cc(C)on1 (stereo not drawn)	3.7	6.6	-15.2	-2.1	-2.2	.	.
COc1ccc(/C=N/NC(=O)c2ccn[nH]2)cc1COc1ccc(F)cc1	1.6	-41.7	3.6	8.4*	-7.3	3.0	0.7
CC(C)(C)c1ccc(C(=O)Nc2cc(Cl)c(F)cc2C(=O)O)cc1	.	-15.9	.	.	.	.	.
Brc1ccc(OCCN2CCOCC2)cc1	3.4	-1.6	4.2	-0.2	-8.6	.	.
CN(C1CCCCC1)S(=O)(=O)c1ccc2c(c1)c(=O)c(C(=O)N1CCc3ccccc3C1)cn2C	-2.8	5.5	-4.1	-0.6	-5.0	.	.
CSCCCNC(=O)c1oc(=O)c2ccccc2c1-c1ccc(C)cc1	.	9.1	.	-1.4	.	.	.
CC(=O)Nc1ccc(S(=O)(=O)Oc2cccc(N3C(=O)C4CC=CCC4C3=O)c2)cc1 (stereo not drawn)	4.4	12.1	12.4	-3.3	-3.2	.	.
O=C(CNC(=O)c1ccccc1)OCc1nc2ccccc2s1	4.2	-24.1	-69.5	13.6*	-5.0	4.7	6.3*
C/C=C/C=N\NC(=O)c1ccncc1	0.7	-9.2	-23.6	8.2*	-1.0	2.5	-0.8
O=c1oc2cc(Cl)ccc2n1CSc1nc2ccccc2s1	-1.1	-53.5	-123.8	8.8*	9.6	5.9	11.5*
COc1cccc(NC(=O)NCCC2=CCCCC2)c1	1.8	-40.0	-78.2	15.9*	-8.1	5.3	11.5*
CC(C)COC(=O)c1ccc2c(c1O)C(=O)c1ccccc1C2=O	-0.9	-57.1	-86.5	8.7*	-1.9	3.5	4.3
Cc1ccc(-n2c(SCC(=O)Nc3ccccc3-c3ccccc3)nnc2-c2ccccn2)cc1	.	-16.2	.	-3.4	.	.	.
Cc1ccc(/C=N/NC(=O)c2ccncc2)o1	3.4	1.1	-14.7	1.2	0.6	.	.
Cc1ccc(-c2csc(NC(=O)c3ccccc3Cl)c2C(=O)O)cc1	2.8	25.6	-19.0	0.7	-2.3	.	.
CC(C)C[C@@H]1COc2cc(N3CCCC3)ccc2S(=O)(=O)N1C	.	-12.2	.	-0.5	.	.	.
COc1ccc2c(c1OC)C(=O)N(c1ccc(C)cc1)C2	3.9	-26.7	-96.8	9.4*	1.8	13.7*	8.4*
Cc1sc(NC(=O)c2ccc(Br)s2)c(C(N)=O)c1C	12.2	-79.3	-97.9	9.1*	-4.7	5.6	9.6*
COc1ccccc1C(=O)Nc1ccc2c(c1)nc1n2CCSC1	1.5	-15.9	-109.3	8.9*	-2.0	14.7*	5.6*
O=C(NCc1cccs1)c1cccnc1Cl	0.7	-14.3	-17.8	10.7*	-8.6	0.0	0.1
CCOC(=O)c1ccc(N2C(=O)C3CC=CCC3C2=O)cc1 (stereo not drawn)	0.4	-26.4	5.1	2.3	-5.9	.	.
SMILES	NR2E3 ag-1	COUP-TFII inh	NR2E3 ag-2	SMARCA2 act	GalR3 antagonist	SMARCA2 conf	VP16 Luc act
O=C(Nc1ccc(NC(=O)C2CC2)nc1)c1ccccc1F	2.7	-13.9	-26.6	8.6*	-8.1	7.6	5.3*
CC(C)OC(=O)c1ccc(N2C(=O)C3CC=CCC3C2=O)cc1 (stereo not drawn)	-0.7	7.0	-21.4	8.8*	-4.2	-0.4	1.6
O=C(NCCCc1ccccc1)Nc1ccccc1	1.8	-21.8	-16.1	13.3*	-1.9	6.8	2.3
c1ccc(-c2cc(N3CCCCC3)ncn2)cc1	1.5	-27.6	-76.7	8.2*	0.9	8.5*	8.6*
Clc1cccc(-c2nc3ccc(Cl)cn3c2Cc2ccccc2)c1	.	-27.3	-27.5	8.2*	-5.1	0.9	4.2
C[C@H]1[C@@H](OC(=O)Nc2ccc(C#N)cc2)CC[C@@]23CCCN2C(=O)CCC[C@@H]13	.	3.9	.	.	.	.	.
Cc1csc(=O)n1CC(=O)Nc1ccc(C(C)C)cc1	.	-7.1	-26.6	8.0*	-3.2	-1.3	5.4*
CC(=O)c1cnc2nc(SCc3ccccc3)nn2c1C	0.2	-27.7	-84.3	11.3*	-10.7	5.5	10.2*
COc1cccc2c3c(c(=O)[nH]c12)CC(C)(C)O3	-0.1	-19.3	-1.1	12.1*	-5.1	-0.8	-0.2
CCOc1ccc(NC(=O)c2nn(C)cc2Br)cc1	3.6	-47.6	-71.9	5.4	-6.7	.	.
CCOC(=O)C1CCCN(C(=O)c2ccc(OC)cc2OC)CC1 (stereo not drawn)	.	1.9	-10.6	10.3*	-6.6	0.8	-0.5
CCc1ccc(-n2c(=O)c3ccccc3n(CC(=O)NCc3ccco3)c2=O)cc1	7.6	7.7	-11.6	8.6*	-6.6	-3.7	-0.9
COc1cccc(NC(C(=O)Nc2cccc(C(C)=O)c2)c2ccccc2)c1 (stereo not drawn)	-2.0	7.1	-1.9	-3.1	-0.9	.	.
O=C(C1CC1)C1(C(=O)N2CCOCC2)CC(c2ccccn2)=NO1 (stereo not drawn)	.	1.6	.	7.7	.	.	.
CCc1ccccc1N=Nc1c(N)[nH]n(-c2ccccc2)c1=O	.	-22.6	.	10.4*	.	8.1*	6.0*
Cc1cc(-n2cnnn2)ccc1C(C)C	0.9	-17.8	-0.5	8.5*	-6.8	3.4	1.6
CN1C(=O)c2cc(NC(=O)Nc3ccccc3)ccc2OC[C@H]2O[C@@H](CC(=O)NC3Cc4ccccc4C3)CC[C@@H]21	.	0.3	.	-1.5	.	.	.
CCN(CC)C(=S)SCC(=O)Nc1nc(=O)c2ccccc2s1	4.2	-13.3	-60.3	8.5*	-0.7	1.7	1.8
C[C@@H](CO)N(CCc1cn(Cc2ccccc2)nn1)S(=O)(=O)c1ccccc1Br	.	-10.9	.	-2.3	.	.	.
Cn1nnnc1SCC(=O)Nc1nc2c(s1)CCCC2	-1.0	-32.8	-131.4	11.5*	-1.2	5.8	9.0*
Cc1cc(C(=O)O[C@H]2CCC[C@]3(C(=O)N(Cc4ccccc4)c4ccccc43)[C@H]2NC(=O)CCc2ccccc2)no1	.	4.7	.	-4.6	.	.	.
CCN1/C(=C2\SC(=S)N(Cc3ccccc3)C2=O)Sc2ccccc21	1.3	4.6	8.7	-2.7	-1.9	.	.
Cc1cccc(S(=O)(=O)N2CCC[C@H]2C(=O)N2CCC[C@@H]2C(=O)NCc2ccccc2)c1	.	-0.2	.	-0.8	-5.0	.	.
Cc1ccc([N+](=O)[O-])cc1-c1ccc(/C=C(\C#N)c2[nH]nc(N)c2C#N)o1	-1.4	-21.5	-95.1	9.5*	-7.0	1.0	11.6*
